In ChEMBL document CHEMBL1133726, “Structure-activity relationships in platelet-activating factor (PAF). 10. From PAF antagonism to inhibition of HIV-1 replication” (J Med Chem, 2000) one finds CC50, inhibition and IC50 data, which are given here for 16 compounds.

In assay [1] the test system is Human immunodeficiency virus 1. Put plainly: Cytotoxic concentration against monocyte-derived macrophage infected by the HIV-1/Ba-L strain using neutral red staining assay. Format: functional. The essentials:
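Compound-exposed MDM, with drug renewed twice weekly, were checked microscopically during culture. At the end of culture they were stained with neutral red, and CC50 was calculated from the optical density values. The assay was repeated with cells from a second blood donor.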

The subject of assay [2] is Human immunodeficiency virus 1. In words: Percent inhibition at 100 uM dose of HIV-1 replication using monocyte-derived macrophages infected by the HIV-1/Ba-L strain. It is filed as functional. The method, boiled down: (§1)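 Human monocytes were elutriated from seronegative donor PBMC and differentiated 7 days into MDM in RPMI 1640 with 10% heat-inactivated FCS. 1 million MDM were pretreated 1 h with compound and infected with 10 000 TCID50 (0.01 moi) HIV-1/Ba-L, then washed at 24 h. Medium and drug were renewed twice weekly. Read-out was supernatant RT activity, with a second donor repeat; mean ± SD.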

For assay [3], the species on record is Oryctolagus cuniculus. In words: Inhibition of PAF-induced platelet aggregation was determined using platelet rich plasma (PRP) of New Zealand rabbits. Format: functional. The essentials: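 Rabbit platelet-rich plasma was incubated and stirred with antagonist for 2 min, then challenged with 2.5 nM PAF. Antagonist solutions in EtOH spanned 10^-2 to 10^-7 M. Aggregation was followed by continuous light-transmission recording and compared with PAF alone. IC50 came from dose-response curves (5-6 determinations).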

Assay [4] deals with Human immunodeficiency virus 1. In words: Antiviral activity towards inhibition of HIV-1 replication using monocyte-derived macrophage infected by the HIV-1/Ba-L strain. It is filed as functional, organism-based. The method, boiled down:
as §1

In assay [5] the test system is Human immunodeficiency virus 1. In words: Percent inhibition at 10 uM dose of HIV-1 replication using monocyte-derived macrophage infected by the HIV-1/Ba-L strain. Format: functional. The essentials: as §1
Assay [6] has as its system Human immunodeficiency virus 1. Put plainly: Antiviral activity towards inhibition of replication of HIV-1-DAS infected monocyte-derived macrophage. It is filed as functional, organism-based.

Bounds are passed on as bounds.

Take `COc1cc(C(=O)N2CCN(C(=O)c3cc(OC)c(OC)c(OC)c3)C(COC(=O)C(C)(C)C)C2)cc(OC)c1OC` (stereo not given): the CC50 in assay [1] is > 100 µM. Moreover, the inhibition at 100 µM in assay [2] amounted to 25%. Besides, in assay [3], half-maximal inhibition (IC50) required 0.1 µM.
The corresponding values for `CCCN(CCC)C(=O)OCC1CN(C(=O)c2cc(OC)c(OC)c(OC)c2)CCN1C(=O)c1cc(OC)c(OC)c(OC)c1` (stereo not given) are > 100 µM, 66% and 0.37 µM.
For `COc1cc(C(=O)N2CCN(C(=O)c3cc(OC)c(OC)c(OC)c3)C(COC(=O)NC(C)CC(C)C)C2)cc(OC)c1OC` (stereo not given), in that order: > 100 µM, -2% and 0.28 µM.
For `COc1cc(C(=O)N2CCN(C(=O)c3cc(OC)c(OC)c(OC)c3)C(COC(=O)NCC(C)(C)C)C2)cc(OC)c1OC` (stereo not given), the CC50 in assay [1] was > 100 µM. For the same compound, the inhibition at 100 µM in assay [2] stood at 74%. Besides, it took 1 µM to reach half-maximal inhibition in assay [3] (IC50).
As for `COc1cc(C(=O)N2CCN(C(=O)c3cc(OC)c(OC)c(OC)c3)C(COC(=O)N3CCCC3)C2)cc(OC)c1OC` (stereo not given), the CC50 in assay [1] was > 100 µM. In addition, the results for the IC50 in assay [4] and in assay [3] were > 100 µM and 10 µM, respectively.
In the case of `CCC1CN(C(=O)c2cc(OC)c(OC)c(OC)c2)CCN1C(=O)c1cc(OC)c(OC)c(OC)c1` (stereo not given), the CC50 in assay [1] was > 100 µM. Moreover, the IC50 in assay [4] came out at 230 µM; in assay [3], 0.46 µM.
Regarding `COc1cc(C(=O)N2CCN(C(=O)c3cc(OC)c(OC)c(OC)c3)C(C)C2)cc(OC)c1OC` (stereo not given), the CC50 in assay [1] was > 100 µM. The figures for the IC50 in assay [4] and in assay [3] were 66 µM and 0.56 µM, respectively.
In the case of `CCCCCCCCCCC1CN(C(=O)c2cc(OC)c(OC)c(OC)c2)CCN1C(=O)c1cc(OC)c(OC)c(OC)c1` (stereo not given), the CC50 in assay [1] is > 50 µM. In addition, in assay [5], the inhibition at 10 µM was 40%. Further, in assay [3], the IC50 is 0.24 µM.
In the case of `COc1cc(C(=O)N2CCN(C(=O)c3cc(OC)c(OC)c(OC)c3)C(CNC(=O)C(C)(C)C)C2)cc(OC)c1OC` (stereo not given), the half-maximal cytotoxic concentration (CC50) in assay [1] is > 100 µM. Moreover, the half-inhibitory concentration (IC50) in assay [4] and in assay [3] was > 100 µM throughout.
Regarding `COc1cc(C(=O)N2CCN(C(=O)c3cc(OC)c(OC)c(OC)c3)C(COC(=O)N3CCCCC3)C2)cc(OC)c1OC` (stereo not given), the CC50 in assay [1] is > 100 µM. Also, the IC50 in assay [4] came to 95 µM; in assay [3] it was 0.08 µM.
For `COc1cc(C(=O)N2CCN(C(=O)c3cc(OC)c(OC)c(OC)c3)CC2)cc(OC)c1OC`, the CC50 in assay [1] was > 100 µM. Moreover, the IC50 is > 100 µM in assay [4] and 1.78 µM in assay [3].
With `COc1cc(C(=O)N2CCN(C(=O)c3cc(OC)c(OC)c(OC)c3)C(COC(=O)NC(C)(C)C)C2)cc(OC)c1OC` (stereo not given), in assay [1], the CC50 is > 100 µM. Also, in assay [2], the inhibition at 100 µM came to 52%. The compound also returned an IC50 in assay [3] of 0.13 µM.
With `COc1cc(C(=O)N2CCN(C(=O)c3cc(OC)c(OC)c(OC)c3)C(CO)C2)cc(OC)c1OC` (stereo not given), in assay [1], the CC50 was > 100 µM. Moreover, the values for the IC50 in assay [4] and in assay [3] were > 100 µM and 1.27 µM, respectively.
Turning to `NC(=O)c1ccn2c1CS[C@@H]2c1cccnc1` (racemic) [DACOPAFANT], half-maximal inhibition in assay [3] (IC50) required 16 µM.
In assay [6], `NC(=O)c1ccn2c1CS[C@@H]2c1cccnc1` [DACOPAFANT] came in with an IC50 of 50 µM.
Consider `CCN(CC)C(=O)OCC1CN(C(=O)c2cc(OC)c(OC)c(OC)c2)CCN1C(=O)c1cc(OC)c(OC)c(OC)c1` (stereo not given) [PMS-601], for which the CC50 in assay [1] is > 1000 µM. The IC50 turned out to be 11 µM in assay [4] and 8 µM in assay [3]. For the same compound, the inhibition at 100 µM in assay [2] worked out at 95%.

The term CC50 denotes the concentration at which the toxic effect on the cells reaches its halfway point. Low readings indicate harm at low concentration, high ones better tolerance by the cells. The term inhibition denotes the change of the read-out against control, counted positive when it falls. By IC50 is commonly meant the point on the concentration scale where inhibition reaches its midpoint. Higher therefore signals lower potency.
